Source: ChEMBL document CHEMBL1157455, “Synthesis and anti-hepatitis B virus evaluation of novel ethyl 6-hydroxyquinoline-3-carboxylates in vitro” (Bioorg Med Chem, 2008)
Activity calls are given as the source filed them. The rule behind the calls is not given here.

Experiments:
[1] = Cytotoxicity against human HepG2.2.15 cells after 9 days by MTT assay; assay type: cell-based, HepG2 2.2.15; conditions: read-out: TC50
In short: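 HepG2.2.15 cells were treated as in the antiviral assay (RPMI 1640, 2% FBS, daily renewal), with untreated controls on each plate. Viability after 9 days of treatment was read from neutral red uptake as absorbance at 510 nm relative to untreated cells. TC50 is the 50% cytotoxic concentration.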

Hepatitis B virus [2] = experiment: Antiviral activity against HBV assessed as inhibition of viral surface-antigen production by enzyme immunoassay; assay type: functional, organism-based
In short: (§1)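 Confluent HepG2.2.15 cells were treated with varied doses in RPMI 1640 plus 2% FBS, with fresh medium and drug each day for 8 days. Secreted HBeAg or HBsAg in the supernatant was measured by semiquantitative enzyme immunoassay, giving a 50% inhibitory concentration (IC50).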

[3] = Selectivity index, ratio of TC50 for human HepG2.2.15 cells to IC50 for HBV surface antigen production
In short: (§2)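 SI = TC50/IC50. TC50 is the 50% cytotoxic concentration in HepG2.2.15 cells by neutral red uptake after 9 days. IC50 comes from the 8-day HepG2.2.15 treatment in RPMI 1640 with 2% FBS, read by Southern blot for DNA or by enzyme immunoassay for secreted HBeAg or HBsAg.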

[4] = Selectivity index, ratio of TC50 for human HepG2.2.15 cells to IC50 for HBV DNA replication; in short: as §2
Hepatitis B virus [5] = experiment: Antiviral activity against HBV assessed as inhibition of viral DNA replication by Southern blot; assay type: functional, organism-based
In short: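 Confluent HepG2.2.15 cultures were dosed across a range of concentrations in RPMI 1640 with 2% FBS. Medium and compound were renewed daily for 8 days. Intracellular HBV DNA was quantified by Southern blot hybridization and IC50 was taken as the 50% inhibitory concentration.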

Hepatitis B virus [6] = experiment: Antiviral activity against HBV assessed as inhibition of viral e-antigen production by enzyme immunoassay; assay type: functional, organism-based; in short: as §1
[7] = Selectivity index, ratio of TC50 for human HepG2.2.15 cells to IC50 for HBV e-antigen production; in short: as §2
Hepatitis B virus [8] = experiment: Antiviral activity against HBV assessed as inhibition of viral surface-antigen production at <60 uM by enzyme immunoassay; assay type: functional, organism-based

Structure (SMILES)	CC50 at 216 h [1] [µM]	IC50 (Hepatitis B virus [2]) [µM]	Ratio [3]	Ratio [4]	IC50 (Hepatitis B virus [5]) [µM]	IC50 (Hepatitis B virus [6]) [µM]	Ratio [7]	Activity (Hepatitis B virus [8])
CCOC(=O)c1cc2c(Cn3ccnc3)c(O)c(OC)cc2nc1CSc1ccc(F)cc1	202	42.8	6	6.2	41.7			
CCOC(=O)c1cc2c(CN3CCOCC3)c(O)c(OC)cc2nc1CSc1ccc(F)c(F)c1	79.7	5.8	13.7			10.9	7.3	
CCOC(=O)c1cc2c(CN3CCCCC3)c(O)c(OC)cc2nc1CSc1ccc(F)c(F)c1	135			5.6	24.1			
CCOC(=O)c1cc2c(Cn3ccnc3)c(O)c(OC)cc2nc1C[S+]([O-])c1cccc(OC)c1 (configuration not stated)	194	33.1	5.9					
CCOC(=O)c1cc2c(CN3CCCC3)c(O)c(OC)cc2nc1C[S+]([O-])c1ccc(F)cc1 (configuration not stated)	166	25.1	6.6	15.5	10.7	21.1	7.9	
CCOC(=O)c1cc2c(CN3CCCC3)c(O)c(OC)cc2nc1C[S+]([O-])c1ccc(F)c(F)c1 (configuration not stated)	16.5			3.1	5.3			
CCOC(=O)c1cc2c(CN3CCCC3)c(O)c(OC)cc2nc1CSc1ccc(F)cc1	47.3	8.5	5.6	4.6	10.2	9.3	5.1	
CCOC(=O)c1cc2c(CN3CCCCC3)c(O)c(OC)cc2nc1CSc1ccccc1	60.7			1.3	45.2			inactive
CCOC(=O)c1cc2c(Cn3ccnc3C)c(O)c(OC)cc2nc1CSc1ccc(F)cc1	78.5			2.6	30.6	16.2	4.8	
CCOC(=O)c1cc2c(CN3CCCC3)c(O)c(OC)cc2nc1C[S+]([O-])c1ccccn1 (configuration not stated)	9.4							
CCOC(=O)c1cc2c(Cn3ccnc3)c(O)c(OC)cc2nc1CSc1cccc(OC)c1	186					65.1	2.9	
CCOC(=O)c1cc2c(CN(C)C)c(O)c(OC)cc2nc1C[S+]([O-])c1ccc(F)cc1 (configuration not stated)	90.4	36.5	2.5	4.1	21.9			
CCOC(=O)c1cc2c(CN(C)C)c(O)c(OC)cc2nc1CSc1ccc(F)cc1	120	17.4	6.9	3.7	32.8			
Nc1ccn([C@@H]2CS[C@H](CO)O2)c(=O)n1 [LAMIVUDINE]	2210			7.1	311			
CCOC(=O)c1cc2c(CN3CCN(C)CC3)c(O)c(OC)cc2nc1CSc1ccc(F)c(F)c1	55.3	11.2	4.9					
CCOC(=O)c1cc2c(Cn3ccnc3)c(O)c(OC)cc2nc1CSc1ccc(F)c(F)c1	133			14.1	9.4	16.4	8.1	
CCOC(=O)c1cc2c(Cn3ccnc3)c(O)c(OC)cc2nc1C[S+]([O-])c1ccc(F)cc1 (configuration not stated)	160	26.2	6.1	34.1	4.7	98.1	1.6	
CCOC(=O)c1cc2c(CN(C)C)c(O)c(OC)cc2nc1CSc1ccccc1OC	58.5					20.5	2.9	
CCOC(=O)c1cc2c(Cn3ccnc3)c(O)c(OC)cc2nc1C[S+]([O-])c1ccc(F)c(F)c1 (configuration not stated)	90.8			7.3	12.5			
CCOC(=O)c1cc2c(CN3CCCC3)c(O)c(OC)cc2nc1CSc1ccccn1	17.5							
CCOC(=O)c1cc2c(Cn3ccnc3)c(O)c(OC)cc2nc1CSc1ccc(OC)c(OC)c1	189							
